Results: ChEMBL document CHEMBL1821616, “New insights into the structural requirements for pro-apoptotic agents based on 2,4-diaminoquinazoline, 2,4-diaminopyrido[2,3-d]pyrimidine and 2,4-diaminopyrimidine derivatives” (Eur J Med Chem, 2011)
Calls of active or inactive are those of the source. No cut-off for these calls is given here.

Columns and labels:
MDA-MB-231 [1] = assay: Induction of apoptosis in human MDA-MB-231 cells assessed as DNA fragmentation after 24 hrs by ELISA relative to control; type: functional
Procedure, shortened: (§1)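 DNA fragmentation was measured with the Cell Death Detection ELISA Plus kit after treatment of cultured tumour cells. The signal is expressed relative to untreated control cultures, which are set to 1.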

MDA-MB-231 [2] = assay: Cytotoxicity against human MDA-MB-231 cells after 72 hrs by neutral red dye assay; type: functional, cell-based; conditions: MDA-MB-231, 72 h
Procedure, shortened: (§2)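 Human tumour cells were grown as monolayers with 10% FBS and penicillin/streptomycin at 37 °C in 5% CO2 (HT-29 and T-24 in McCoy's, MDA-MB-231 in Leibovitz). They were exposed to compound in DMSO (≤0.5% v/v final) at screening concentrations of 20 and 100 μM for 72 h and read by neutral red uptake. Survival is relative to cells given DMSO only, in triplicate.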

T-24 [3] = assay: Induction of apoptosis in human T24 cells assessed as DNA fragmentation after 48 hrs by ELISA relative to control; type: functional; procedure, shortened: as §1
T-24 [4] = assay: Cytotoxicity against human T24 cells after 72 hrs by neutral red dye assay; type: functional, cell-based; conditions: T-24, 72 h; procedure, shortened: as §2
HT-29 [5] = assay: Cytotoxicity against human HT-29 cells assessed as cell survival at 100 uM after 72 hrs by neutral red dye assay; type: functional; conditions: HT-29, 72 h, read-out: Survival
Procedure, shortened: (§3)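 HT-29 and T-24 cells were grown in McCoy's medium and MDA-MB-231 in Leibovitz, each with 10% FBS plus penicillin/streptomycin, as monolayers at 37 °C in 5% CO2. Compounds in DMSO (≤0.5% v/v final) were applied for 72 h. Survival was read by neutral red uptake against 0.5% DMSO-treated cells, as the mean of triplicates.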

MDA-MB-231 [6] = assay: Cytotoxicity against human MDA-MB-231 cells assessed as cell survival at 100 uM after 72 hrs by neutral red dye assay; type: functional; conditions: MDA-MB-231, 72 h, read-out: Survival; procedure, shortened: as §3
HT-29 [7] = assay: Cytotoxicity against human HT-29 cells after 72 hrs by neutral red dye assay; type: functional, cell-based; conditions: HT-29, 72 h; procedure, shortened: as §2
T-24 [8] = assay: Cytotoxicity against human T24 cells assessed as cell survival at 100 uM after 72 hrs by neutral red dye assay; type: functional; conditions: T-24, 72 h, read-out: Survival; procedure, shortened: as §3
[9] = Cytotoxicity against human CRL11233 cells assessed as cell survival at 20 to 100 uM after 72 hrs by neutral red dye assay; type: cell-based; conditions: read-out: Survival
Procedure, shortened: (§4)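 The non-tumoral lines were grown with 10% FBS plus penicillin/streptomycin, as monolayers at 37 °C in 5% CO2: CRL-8799 in MEG medium and CRL-11233 in BEGM. Compounds in DMSO (≤0.5% v/v final) were applied for 72 h. Survival was read by neutral red uptake against 0.5% DMSO solvent-treated controls, as the mean of triplicates.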

HT-29 [10] = assay: Induction of apoptosis in human HT-29 cells assessed as DNA fragmentation after 48 hrs by ELISA relative to control; type: functional; procedure, shortened: as §1
[11] = Cytotoxicity against human CRL8799 cells assessed as cell survival at 20 to 100 uM after 72 hrs by neutral red dye assay; type: cell-based; conditions: read-out: Survival; procedure, shortened: as §4
HT-29 [12] = assay: Induction of apoptosis in human HT-29 cells assessed as caspase3 activation at IC50 after 48 hrs by FACS analysis relative to control; type: functional
Procedure, shortened: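 Active caspase-3 was detected by flow cytometry with a FITC anti-active-caspase-3 antibody kit, with readings at 14, 24 and 48 h. Treated cells were compared with untreated control cells. Results are scored as (+) for an increase of about 50% and (++) for a larger rise.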

SMILES	fold change (FC) (MDA-MB-231 [1])	IC50 (MDA-MB-231 [2]) [µM]	fold change (FC) (T-24 [3])	IC50 (T-24 [4]) [µM]	viability at 100 µM (HT-29 [5]) [%]	viability at 100 µM (MDA-MB-231 [6]) [%]	IC50 (HT-29 [7]) [µM]	viability at 100 µM (T-24 [8]) [%]	viability at 72 h, up to 100 µM [9] [%]	Activity (HT-29 [10])	viability at 72 h, up to 100 µM [11] [%]	Activity (MDA-MB-231 [1])	Activity (T-24 [3])	fold change (FC) (HT-29 [10])	Activity (HT-29 [12]) [%]
CCCCCCNc1nc(SC(C)C)nc2ncccc12	2.9	4.5	1.6	15.8	< 45	< 45	20.2	< 45							
Clc1ccc(CNc2nc(NCc3ccc(Cl)cc3)c3cccnc3n2)cc1	1.3	8.3	1.9	11	< 45	< 45	15	< 45	100	inactive	0				
CCCNc1nc(NCCC)c2ccccc2n1		4.43	2	28.9	< 45	< 45	18.9	< 45	66	inactive	0	inactive			
Clc1ccc(CNc2nc(NCc3ccc(Cl)cc3)c3ccccc3n2)cc1		4.26	2	6.41	< 45	< 45	5.89	< 45	0	inactive	0	inactive			
CCCCNc1nc(SCCCC)nc2ncccc12		8.4	3.7	10.6	< 45	< 45	13.6	< 45		inactive					
CCCCNc1nc(SC(C)C)nc2ncccc12	1.3	15.7		12.3	< 45	< 45	32.1	< 45		inactive			inactive		
Clc1ccc(CNc2ccnc(NCc3ccc(Cl)cc3)n2)cc1	2.2	2		8.5	< 45	< 45	9.8	< 45			0		inactive	2.7	
Cc1ccc(CNc2ccnc(NCc3ccc(C)cc3)n2)cc1	1.5	19.1	4.8	22.2	< 45	< 45	14.9	< 45	1		6			2	
CCCCNc1nc(NCCCC)c2ccccc2n1		1.09		19.3	< 45	< 45	6.96	< 45	1		4	inactive	inactive	1.5	
CCCCCCCNc1nc(SC(C)C)nc2ncccc12		7	1.5	8	< 45	< 45	24.4	< 45		inactive					
CCCCNc1nc(SCC)nc2ncccc12	2.2	9.2	1.5	20.9	< 45	< 45	25.3	< 45						1.2	
Cc1ccc(CNc2nc(NCc3ccc(C)cc3)c3cccnc3n2)cc1	4	3.2	2.7	5	< 45	< 45	7.5	< 45	100	inactive	95				
CCNc1nc(SCC)nc2ncccc12	2	18.7	1.3	20.1	< 45	< 45	26.2	< 45		inactive					
c1ccc2c(CCNc3nc(NCCc4c[nH]c5ccccc45)c4cccnc4n3)c[nH]c2c1		5.1		7.7	< 45	< 45	3	< 45			56	inactive	inactive	3	75
CCCCCCNc1nc(NCCCCCC)c2cccnc2n1		2.1		4.6	< 45	< 45	4.23	< 45							
CCCCCCNc1nc(NCCCCCC)c2ccccc2n1		7.56		23.3	< 45	< 45	5.81	< 45	0	inactive	2	inactive	inactive		
Cc1ccc(CNc2nc(NCc3ccc(C)cc3)c3ccccc3n2)cc1		5.47	4.3	15.4	< 45	< 45	4.42	< 45	33		13	inactive		5.2	
COc1ccc(CNc2ccnc(NCc3ccc(OC)cc3)n2)cc1	2.4	1.5	1.5	18.7	< 45	< 45	12.6	< 45			0			1.9	
CCCCCCNc1nc(SCC)nc2ncccc12	3.3	1.4	1.5	5.9	< 45	< 45	22.5	< 45						8.1	75
c1ccc(CCNc2ccnc(NCCc3ccccc3)n2)cc1	1.3	3.01	1.2	9.14	< 45	< 45	6.97	< 45	5	inactive	5				
Brc1ccc(CCNc2nc(NCCc3ccc(Br)cc3)c3cccnc3n2)cc1		2.7	1.5	11.5	< 45	< 45	4.1	< 45	100		90	inactive		7.2	
CCCCCNc1nc(NCCCCC)c2cccnc2n1	2.8	1.2	4.4	0.7	< 45	< 45	0.58	< 45	54		100			0.9	
CCCCCCNc1nc(SCCCCC)nc2ncccc12		9		18.5	< 45	< 45	18.4	< 45		inactive			inactive		
